Calls of active or inactive are those of the source. No cut-off for these calls is given here.
What was measured:
Mus musculus [1] = experiment: Anticonvulsant activity in albino Carworth Farms No.1 mouse assessed as protection against electric-current for 3 secs-induced seizure at 100 mg/kg, ip after 2 hrs by 6Hz minimal clonic seizure test; assay type: functional, organism-based; design: dose 100 mg/kg
In short: (§1)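 6 Hz psychomotor seizure test in mice. Compound given i.p. as a suspension in 0.5% methylcellulose. Corneal stimulation at 32 mA, 0.2-ms monopolar rectangular pulses at 6 Hz for 3 s, from a constant-current device. Tests run 0.25–4 h after dosing. A mouse counted as protected if it resumed normal exploratory behaviour within 10 s; scored as protected/tested.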

Mus musculus [2] = experiment: Neurotoxicity in albino Carworth Farms No.1 mouse assessed as motor impairment at 30 mg/kg, ip after 0.5 hrs by rotarod test; assay type: toxicity, organism-based; design: dose 30 mg/kg, route intraperitoneal; settings: in vivo
In short: (§2)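 Rotorod neurotoxicity in mice at 6 r.p.m. Compound given i.p. (30, 100, 300 mg/kg) in 0.5% methylcellulose; tested at 30 min and 4 h. Impairment is inability to keep equilibrium on the rod for a given time; scored as impaired/tested.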

Mus musculus [3] = experiment: Neurotoxicity in albino Carworth Farms No.1 mouse assessed as motor impairment at 100 mg/kg, ip after 0.5 hrs by rotarod test; assay type: toxicity, organism-based; design: dose 100 mg/kg, route intraperitoneal; settings: in vivo; in short: as §2
Mus musculus [4] = experiment: Neurotoxicity in albino Carworth Farms No.1 mouse assessed as motor impairment at 300 mg/kg, ip after 0.5 hrs by rotarod test; assay type: toxicity, organism-based; design: dose 300 mg/kg, route intraperitoneal; settings: in vivo; in short: as §2
Mus musculus [5] = experiment: Anticonvulsant activity in albino Carworth Farms No.1 mouse assessed as protection against electric-current for 3 secs-induced seizure at 100 mg/kg, ip after 0.25 hrs by 6Hz minimal clonic seizure test; assay type: functional, organism-based; design: dose 100 mg/kg; in short: as §1
Mus musculus [6] = experiment: Anticonvulsant activity in albino Carworth Farms No.1 mouse assessed as protection against subcutaneous metrazol-induced seizure at 30 mg/kg, ip after 0.5 hrs; assay type: functional, organism-based; design: dose 30 mg/kg
In short: (§3)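 Mouse scMET test. Compound given i.p. (30, 100 or 300 mg/kg) in 0.5% methylcellulose. Pentylenetetrazole 85 mg/kg (CD97) given s.c. at 0.5 or 4 h, then mice observed for 30 min. Protection is absence of clonic spasms; scored as protected/tested.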

Mus musculus [7] = experiment: Anticonvulsant activity in albino Carworth Farms No.1 mouse assessed as protection against subcutaneous metrazol-induced seizure at 30 mg/kg, ip after 4 hrs; assay type: functional, organism-based; design: dose 30 mg/kg; in short: as §3
Mus musculus [8] = experiment: Anticonvulsant activity in albino Carworth Farms No.1 mouse assessed as protection against subcutaneous metrazol-induced seizure at 100 mg/kg, ip after 0.5 hrs; assay type: functional, organism-based; design: dose 100 mg/kg; in short: as §3
Mus musculus [9] = experiment: Anticonvulsant activity in albino Carworth Farms No.1 mouse assessed as protection against subcutaneous metrazol-induced seizure at 100 mg/kg, ip after 4 hrs; assay type: functional, organism-based; design: dose 100 mg/kg; in short: as §3
Mus musculus [10] = experiment: Anticonvulsant activity in albino Carworth Farms No.1 mouse assessed as protection against subcutaneous metrazol-induced seizure at 300 mg/kg, ip after 0.5 hrs; assay type: functional, organism-based; design: dose 300 mg/kg; in short: as §3
Mus musculus [11] = experiment: Anticonvulsant activity in albino Carworth Farms No.1 mouse assessed as protection against subcutaneous metrazol-induced seizure at 300 mg/kg, ip after 4 hrs; assay type: functional, organism-based; design: dose 300 mg/kg; in short: as §3
Mus musculus [12] = experiment: Anticonvulsant activity in albino Carworth Farms No.1 mouse assessed as protection against electric-current for 3 secs-induced seizure at 100 mg/kg, ip after 4 hrs by 6Hz minimal clonic seizure test; assay type: functional, organism-based; design: dose 100 mg/kg; in short: as §1
Mus musculus [13] = experiment: Neurotoxicity in albino Carworth Farms No.1 mouse assessed as motor impairment at 100 mg/kg, ip after 0.25 hrs by rotarod test; assay type: toxicity, organism-based; design: dose 100 mg/kg, route intraperitoneal; settings: in vivo
In short: (§4)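 Rotorod neurotoxicity in mice (18–25 g) following i.p. dosing of a suspension in 0.5% methylcellulose in water, tested at intervals between 0.25 and 4 h. Impairment was scored as failure to keep equilibrium on a 6 r.p.m. rod, reported as number impaired/number tested.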

Mus musculus [14] = experiment: Neurotoxicity in albino Carworth Farms No.1 mouse assessed as motor impairment at 100 mg/kg, ip after 2 hrs by rotarod test; assay type: toxicity, organism-based; design: dose 100 mg/kg, route intraperitoneal; settings: in vivo; in short: as §4
Mus musculus [15] = experiment: Neurotoxicity in albino Carworth Farms No.1 mouse assessed as motor impairment at 100 mg/kg, ip after 4 hrs by rotarod test; assay type: toxicity, organism-based; design: dose 100 mg/kg, route intraperitoneal; settings: in vivo; in short: as §2
Mus musculus [16] = experiment: Anticonvulsant activity in ip dosed albino Carworth Farms No.1 mouse assessed as protection against electric-current for 3 secs-induced seizure after 0.25 hrs by 6Hz minimal clonic seizure test; assay type: functional; settings: albino Carworth Farms No.1, ip
Mus musculus [17] = experiment: Anticonvulsant activity in ip dosed albino Carworth Farms No.1 mouse assessed as time needs to show peak effect for electric-current for 3 secs-induced seizure after 0.25 hrs by 6Hz minimal clonic seizure test; assay type: functional
[18] = Neurotoxicity in ip dosed albino Carworth Farms No.1 mouse assessed as motor impairment after 0.5 hrs by rotarod test; assay type: toxicity, organism-based; settings: Carworth Farms No.1 (albino), in vivo
In short: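 Rotorod test in mice (18–25 g) dosed i.p. with compound suspended in 0.5% methylcellulose in water. Tested 30 min after dosing. Impairment was scored as inability to keep equilibrium on a 6 r.p.m. rod. TD50 came from groups of ≥8 mice at the time of peak effect, with 95% confidence intervals by probit analysis (Finney method).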

Mus musculus [19] = experiment: Neurotoxicity in albino Carworth Farms No.1 mouse assessed as motor impairment at 100 mg/kg, ip after 1 hr by rotarod test; assay type: toxicity, organism-based; design: dose 100 mg/kg, route intraperitoneal; settings: in vivo; in short: as §4
Mus musculus [20] = experiment: Anticonvulsant activity in albino Carworth Farms No.1 mouse assessed as protection against maximal electroshock-induced seizure at 30 mg/kg, ip after 0.5 hrs; assay type: functional, organism-based; design: dose 30 mg/kg
In short: (§5)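 Mouse MES test with compound given i.p. (30, 100 or 300 mg/kg) in 0.5% methylcellulose; tested at 0.5 and 4 h. Corneal stimulus of 50 mA at 60 Hz for 0.2 s, electrodes primed with 0.5% butacaine in 0.9% NaCl. Protection is abolition of hindlimb tonic extension; scored as protected/tested.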

Mus musculus [21] = experiment: Anticonvulsant activity in albino Carworth Farms No.1 mouse assessed as protection against maximal electroshock-induced seizure at 30 mg/kg, ip after 4 hrs; assay type: functional, organism-based; design: dose 30 mg/kg; in short: as §5
Mus musculus [22] = experiment: Anticonvulsant activity in albino Carworth Farms No.1 mouse assessed as protection against maximal electroshock-induced seizure at 100 mg/kg, ip after 0.5 hrs; assay type: functional, organism-based; design: dose 100 mg/kg; in short: as §5
Mus musculus [23] = experiment: Anticonvulsant activity in albino Carworth Farms No.1 mouse assessed as protection against maximal electroshock-induced seizure at 100 mg/kg, ip after 4 hrs; assay type: functional, organism-based; design: dose 100 mg/kg; in short: as §5
Mus musculus [24] = experiment: Anticonvulsant activity in albino Carworth Farms No.1 mouse assessed as protection against maximal electroshock-induced seizure at 300 mg/kg, ip after 0.5 hrs; assay type: functional, organism-based; design: dose 300 mg/kg; in short: as §5
Mus musculus [25] = experiment: Anticonvulsant activity in albino Carworth Farms No.1 mouse assessed as protection against maximal electroshock-induced seizure at 300 mg/kg, ip after 4 hrs; assay type: functional, organism-based; design: dose 300 mg/kg; in short: as §5
Mus musculus [26] = experiment: Neurotoxicity in albino Carworth Farms No.1 mouse assessed as motor impairment at 30 mg/kg, ip after 4 hrs by rotarod test; assay type: toxicity, organism-based; design: dose 30 mg/kg, route intraperitoneal; settings: in vivo; in short: as §2
Mus musculus [27] = experiment: Neurotoxicity in albino Carworth Farms No.1 mouse assessed as motor impairment at 300 mg/kg, ip after 4 hrs by rotarod test; assay type: toxicity, organism-based; design: dose 300 mg/kg, route intraperitoneal; settings: in vivo; in short: as §2
Mus musculus [28] = experiment: Toxicity in albino Carworth Farms No.1 mouse assessed as death following tonic extension at 300 mg/kg, ip after 0.5 hrs by rotarod test; assay type: organism-based; design: dose 300 mg/kg, route intraperitoneal; settings: in vivo
In short: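 Mice (18–25 g) were given 30, 100 or 300 mg/kg i.p. in 0.5% (v/v) aqueous methylcellulose. Neurotoxicity was checked on a 6 r.p.m. rotorod 30 min and 4 h after dosing and scored as inability to keep equilibrium. Death following tonic extension and sedation were recorded as observations (number of animals/number tested).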

Mus musculus [29] = experiment: Toxicity in albino Carworth Farms No.1 mouse subcutaneous metrazol-induced seizure model assessed as myoclonic jerk at 300 mg/kg, ip after 0.5 hrs; assay type: organism-based; design: dose 300 mg/kg; settings: in vivo, sc

| Structure (SMILES) | Activity (Mus musculus [2]) | Activity (Mus musculus [3]) | Activity (Mus musculus [4]) | Activity (Mus musculus [6]) | Activity (Mus musculus [7]) | Activity (Mus musculus [8]) | Activity (Mus musculus [9]) | Activity (Mus musculus [10]) | Activity (Mus musculus [11]) | Activity (Mus musculus [20]) | Activity (Mus musculus [21]) | Activity (Mus musculus [22]) | Activity (Mus musculus [23]) | Activity (Mus musculus [24]) | Activity (Mus musculus [25]) | Activity (Mus musculus [26]) | Activity (Mus musculus [27]) | other results |
| --- | --- | --- | --- | --- | --- | --- | --- | --- | --- | --- | --- | --- | --- | --- | --- | --- | --- | --- |
| CCOC(=O)CN1C(=O)[C@H](c2ccccc2)N2CCC[C@H]2C1=O | Non-toxic | Non-toxic | Toxic | inactive | inactive | inactive | inactive | inactive | inactive | inactive | inactive | Active | inactive | Active | Active | Non-toxic | Non-toxic | Activity (Mus musculus [1]): inactive; Activity (Mus musculus [5]): Active; Activity (Mus musculus [12]): inactive; Activity (Mus musculus [13]): Non-toxic; Activity (Mus musculus [14]): Non-toxic; Activity (Mus musculus [15]): Non-toxic; ED50 (Mus musculus [16]): 55.6 mg/kg; Time (Mus musculus [17]): 0.25 h; TD50 at 0.5 h [18]: 178 mg/kg; Activity (Mus musculus [19]): Non-toxic |
| Cl.O=C1CN2CCC[C@H]2C(=O)N1CCc1ccccc1 | Non-toxic | Non-toxic | Toxic | inactive | inactive | inactive | inactive | Active | inactive | inactive | inactive | inactive | inactive | Active | Active | Non-toxic | Non-toxic | Activity (Mus musculus [28]): Toxic; Activity (Mus musculus [29]): Toxic |

Source: ChEMBL document CHEMBL1909525, “Synthesis and anticonvulsant activity of novel 2,6-diketopiperazine derivatives. Part 1: perhydropyrrole[1,2-a]pyrazines” (Eur J Med Chem, 2011)
